We go through 14 molecules from ChEMBL document CHEMBL1143376, “Synthesis and biological evaluation of extraordinarily potent C-10 carba artemisinin dimers against P. falciparum malaria parasites and HL-60 cancer cells” (Bioorg Med Chem, 2009).

SMILES strings stand for the structures.

As a reminder, the IC50 is the concentration that inhibits the measured activity by half.

One series relates to HL-60. Nature of the series: Anticancer activity against human HL60 cells by MTT assay. Type of series: functional, cell-based. The essentials:
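HL-60 cells grown in RPMI-1640 with 10% v/v FBS and 1% v/v L-glutamine, 37 °C, 5% CO2, kept below 1 × 10⁶ cells/mL, passages 5–15. Seeded at 2.5 × 10⁴/well in triplicate and exposed for 72 h to […]. DMSO final below 0.5% v/v. Read by MTT (4 h) then SDS/DMF lysis (4 h), A570/590, as % of vehicle. IC50 taken from inhibition curves; experiments repeated at least three times.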

Series [1] concerns Plasmodium falciparum. Briefly: Antimalarial activity against chloroquine-sensitive Plasmodium falciparum 3D7 by [3H]hypoxanthine uptake. The series is classed as functional, organism-based.
In series [2] the test system is Plasmodium falciparum. Briefly: Antimalarial activity against chloroquine-resistant Plasmodium falciparum K1 by [3H]hypoxanthine uptake. Type of series: functional, organism-based.
In the next series the test system is PBMC. Briefly: Toxicity in PBMC at 250 uM. Type of series: cell-based.
The nature of series [3]: Therapeutic index, ratio of IC50 for human HL60 cells to IC50 for Plasmodium falciparum. Type of series: cell-based, HL-60. As to conditions: read-out: TI.

Regarding `C[C@H]1[C@@H](CCCOP(=O)(OCCC[C@H]2O[C@@H]3O[C@@]4(C)CC[C@H]5[C@H](C)CC[C@@H]([C@H]2C)[C@@]35OO4)Oc2ccccc2)O[C@@H]2O[C@@]3(C)CC[C@H]4[C@H](C)CC[C@@H]1[C@@]24OO3`, the figures for the IC50 in the series with HL-60 and in the series on Plasmodium falciparum [1] were 250 nM and 0.21 nM, respectively.

For the molecule `C[C@H]1[C@@H](O)O[C@@H]2O[C@@]3(C)CC[C@H]4[C@H](C)CC[C@@H]1[C@@]24OO3` [ARTENIMOL], the IC50 with HL-60 amounted to 2410 nM.

Turning to `COP(=O)(OCCC[C@H]1O[C@@H]2O[C@@]3(C)CC[C@H]4[C@H](C)CC[C@@H]([C@H]1C)[C@@]24OO3)OCCC[C@H]1O[C@@H]2O[C@@]3(C)CC[C@H]4[C@H](C)CC[C@@H]([C@H]1C)[C@@]24OO3`, the IC50 in the series with HL-60 was found to be 50 nM; with Plasmodium falciparum [1] it was 4.8 nM.

Regarding `CO[C@H]1O[C@@H]2O[C@@]3(C)CC[C@H]4[C@H](C)CC[C@@H]([C@H]1C)[C@@]24OO3` [ARTEMETHER], the IC50 stood at 3.53 nM in the series with Plasmodium falciparum [2] and 2.11 nM with Plasmodium falciparum [1].

Take `C[C@H]1[C@@H](CCNC(=O)C[C@H]2O[C@@H]3O[C@@]4(C)CC[C@H]5[C@H](C)CC[C@@H]([C@H]2C)[C@@]35OO4)O[C@@H]2O[C@@]3(C)CC[C@H]4[C@H](C)CC[C@@H]1[C@@]24OO3`: the IC50 amounted to 100 nM in the series with HL-60 and 0.03 nM in the series on Plasmodium falciparum [1].

Consider `COP(=O)(OCC[C@H]1O[C@@H]2OC3(C)CC[C@H]4[C@H](C)CC[C@@H]([C@H]1C)[C@@]24OO3)OCC[C@H]1O[C@@H]2OC3(C)CC[C@H]4[C@H](C)CC[C@@H]([C@H]1C)[C@@]24OO3` (single isomer, unassigned), for which the Activity result with PBMC is given as “Non-toxic”. In addition, the concentration for half-maximal inhibition (IC50) in the series on Plasmodium falciparum [2] stood at 0.2 nM; in the series with HL-60 it was 70 nM. Moreover, the selectivity ratio in series [3] was over 500.

Regarding `C[C@@H]1[C@@H](COP(=O)(OC[C@H]2O[C@@H]3O[C@@]4(C)CC[C@H]5[C@H](C)CC[C@@H]([C@@H]2C)[C@@]35OO4)Oc2ccccc2)O[C@@H]2O[C@@]3(C)CC[C@H]4[C@H](C)CC[C@@H]1[C@@]24OO3`, the IC50 with HL-60 was found to be 1040 nM; in the series on Plasmodium falciparum [1], 6 nM.

Regarding `COP(=O)(OC[C@H]1O[C@@H]2O[C@@]3(C)CC[C@H]4[C@H](C)CC[C@@H]([C@@H]1C)[C@@]24OO3)OC[C@H]1O[C@@H]2O[C@@]3(C)CC[C@H]4[C@H](C)CC[C@@H]([C@@H]1C)[C@@]24OO3`, the IC50 stood at 770 nM with HL-60 and 4.8 nM in the series on Plasmodium falciparum [1].

As for `C[C@H]1[C@@H](CCN2CCC(C3CCN(CC[C@H]4O[C@@H]5O[C@@]6(C)CC[C@H]7[C@H](C)CC[C@@H]([C@H]4C)[C@@]57OO6)CC3)CC2)O[C@@H]2O[C@@]3(C)CC[C@H]4[C@H](C)CC[C@@H]1[C@@]24OO3`, the figures for the IC50 in the series on HL-60 and in the series on Plasmodium falciparum [1] were 400 nM and 0.46 nM, respectively.

Take `COc1cccc2c1C(=O)c1c(O)c3c(c(O)c1C2=O)C[C@@](O)(C(=O)CO)C[C@@H]3O[C@H]1C[C@H](N)[C@H](O)[C@H](C)O1` [DOXORUBICIN]: the midpoint of inhibition in the series on HL-60, the IC50, lay at 18 nM.

Take `C[C@H]1[C@@H](CCNC(=O)NCC[C@H]2O[C@@H]3O[C@@]4(C)CC[C@H]5[C@H](C)CC[C@@H]([C@H]2C)[C@@]35OO4)O[C@@H]2O[C@@]3(C)CC[C@H]4[C@H](C)CC[C@@H]1[C@@]24OO3`: the IC50 with HL-60 is over 100000 nM; with Plasmodium falciparum [1], over 60 nM.

In the case of `C[C@H]1[C@@H](CCOC(=O)OCC[C@H]2O[C@@H]3O[C@@]4(C)CC[C@H]5[C@H](C)CC[C@@H]([C@H]2C)[C@@]35OO4)O[C@@H]2O[C@@]3(C)CC[C@H]4[C@H](C)CC[C@@H]1[C@@]24OO3`, the IC50 was over 100000 nM in the series with HL-60 and 4.6 nM with Plasmodium falciparum [1].

Molecule `C[C@@H]1CC[C@H]2[C@@H](C)C(=O)O[C@@H]3O[C@@]4(C)CC[C@@H]1[C@]32OO4` [ARTEMISININ] yielded an IC50 in the series with Plasmodium falciparum [1] of 12.3 nM.

Turning to `C[C@H]1[C@@H](CCOP(=O)(OCC[C@H]2O[C@@H]3OC4(C)CC[C@H]5[C@H](C)CC[C@@H]([C@H]2C)[C@@]35OO4)Oc2ccccc2)O[C@@H]2OC3(C)CC[C@H]4[C@H](C)CC[C@@H]1[C@@]24OO3` (single isomer, unassigned), in the series with PBMC, the Activity result is “Non-toxic”. Further, the figures for the IC50 with Plasmodium falciparum [2] and in the series on HL-60 were 0.5 nM and 270 nM, respectively. In series [3], the selectivity ratio was over 500.
